An excerpt weighted towards active compounds, which were near 2.2% of everything screened.
DAGLB inhibitor – DAGLB lipase inhibitors, primary screen, biochemical, fluorescence, HTS | Diacylglycerol lipase-beta (Homo sapiens), Q8NCG7 | HEK293T DAGLB membrane lysate, EnzChek fluorogenic substrate | inhibition, % at 5.17 µM | hit rate 0.059% among 340,000 | AID 504411, 2011; in the data active = inhibition above about 34%;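 note: 0% = enzyme with vehicle and 100% = wells lacking enzyme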
core dimer inh – inhibitors of HCV core protein dimerization, primary screen, biochemical, TR-FRET, high-throughput. inhibition, % at 5 µM. hit rate 0.33% among 300,000. TR-FRET GST/Flag-core106 dimerization, 1536-well;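 active = inhibition above the mean of all tested compounds plus 3 SD, set per screening campaign, cut at about 45% in these data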
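test system = GST/Flag-tagged HCV core106 proteins | probe or stimulus = Eu donor and XL665 acceptor anti-tag antibodies | times = compound-protein-antibody incubation 4 h at 22.5 °C | signal = TR-FRET, excitation 340 nm, emission 617 and 671 nm | measure = percent inhibition of core106 dimerization signal | controls = wells lacking GST-core106 and wells with excess unlabelled core106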
GRK2 aptamer HTS – compounds blocking aptamer binding on GRK2 – biochemical, human GRK2, bead flow cytometry, HTS, primary screen | Beta-adrenergic receptor kinase 1 (Homo sapiens), P25098 | FAM-aptamer displacement from GRK2 | inhibition of aptamer binding, % at 10 µM | hit rate 0.59% among 330,000;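 active = inhibition of aptamer binding above 40%, roughly 3 SD of noise, on plates passing a quality check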;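 note: median bead fluorescence of bound FAM aptamer so fluorescent compounds give negative values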
NS3 helicase inh – inhibitors of HCV NS3 helicase, primary screen, biochemical, Cy5 molecular beacon fluorescence | inhibition, % at 10.9 µM | hit rate 0.56% among 290,000 | NS3 helicase DNA unwinding;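 active = inhibition above the mean of all tested compounds plus 3 SD, set per campaign, cut at about 35% in these data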;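 note: 0% = DMSO wells and 100% = thioflavine S control wells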
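Assay system: hepatitis C virus NS3 helicase domain fragment enzyme. Also added: annealed dual-labelled DNA beacon duplex, ATP-started. Timing: 1 h reaction at 25 °C, ATP-initiated. Technique: Cy5 fluorescence at 0 and 60 min, beacon hairpin quenching. Evaluation: % inhibition of unwinding. Replication: one well per compound.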
DNA FID counter – compounds displacing fluorescent DNA intercalator, primary screen, artefact control for HCV NS3 helicase inhibitor project, biochemical, FID fluorescence. DNA fluorescent intercalator displacement. inhibition, % at 7.9 µM. hit rate 0.17% among 290,000. AID 1845, 2009; in the data active = inhibition above about 37%;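 note: 0% = vehicle and 100% = reference compound; higher means more ethidium bromide displaced from hairpin DNA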
GPR7 antag – GPR7 receptor antagonists, primary screen, cell-based, fluorescence, single concentration; Neuropeptides B/W receptor type 1 (Homo sapiens), P48145; GPR7-expressing cells, fluorescence antagonist assay; inhibition, % at 4.4 µM; hit rate 1.1% among 290,000; in the data active = inhibition above about 16%, passing the limit was not always enough;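 note: cells stimulated with the agonist NPW; 0% = agonist with vehicle and 100% = vehicle without agonist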
Target sequence (P48145 whole entry, looked up): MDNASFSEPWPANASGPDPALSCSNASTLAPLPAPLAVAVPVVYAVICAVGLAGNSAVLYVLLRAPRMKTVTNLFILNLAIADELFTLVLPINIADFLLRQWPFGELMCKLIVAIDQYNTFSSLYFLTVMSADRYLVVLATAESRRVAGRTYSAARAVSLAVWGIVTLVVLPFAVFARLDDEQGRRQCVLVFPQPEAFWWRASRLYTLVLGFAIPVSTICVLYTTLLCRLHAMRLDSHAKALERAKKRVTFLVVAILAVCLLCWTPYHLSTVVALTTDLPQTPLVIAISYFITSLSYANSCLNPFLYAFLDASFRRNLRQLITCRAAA
GPR7 antag conf – GPR7 receptor antagonists, confirmation, cell-based, fluorescence, single concentration. hit rate 52% among 2,400. inhibition, % at 4.4 µM. shares compounds with GPR7 antag. AID 1952, 2009. GPR7-expressing cells, calcium fluorescence antagonist mode; in the data active = inhibition above about 24%;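 note: stimulated with the GPR7 agonist NPW; 0% = agonist plus vehicle and 100% = vehicle alone without agonist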
MCHR1 antag – MCHR1 antagonists in cells, counter-screen for GPR7 antagonist project, cell-based, fluorescence, human; shares compounds with GPR7 antag; MCHR1-expressing cells, fluorescence antagonist assay; inhibition, % at 4.4 µM; hit rate 62% among 2,400; AID 2148, 2009; in the data active = inhibition above about 22%;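 note: 0% = vehicle with agonist and 100% = vehicle without agonist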
Active calls of the source: *; / = no result shown; ! = a repeat was not active.

SMILES	DAGLB inhibitor	core dimer inh	GRK2 aptamer HTS	NS3 helicase inh	DNA FID counter	GPR7 antag	GPR7 antag conf	MCHR1 antag
CCC(C)(C(=O)NC1CCCC1)N(Cc1cccs1)C(=O)c1ccc2c(c1)OCO2 (centres undefined)	-2	-6	1	17	-31	29*	29*	25*
CN(Cc1ccc(Cl)cc1Cl)C(=O)C1CSC2(C)CCC(=O)N12 (centres undefined)	-2	/	/	/	/	/	/	/
Cc1cccc(NC(=O)C2(c3ccc([N+](=O)[O-])cc3)CCCC2)c1	-4	7	0	-6	2	33*	36*	36*
OC(CNCc1ccco1)Cn1c2ccccc2c2ccccc21 (centres undefined)	-1	-12	0	-61	27	21*	19	14
Nc1cc2c(cc1Cl)-c1ccc([N+](=O)[O-])cc1C2=NO	18	/	/	/	/	/	/	/
COc1ccc(CCNC(=O)C(=O)NCC2OCCN2S(=O)(=O)c2ccc(Br)cc2)cc1 (centres undefined)	-2	4	7	-11	-16	-4	/	/
CNC[C@@H](Cc1ccccc1)NC[C@@H](CC1CCCCC1)NCCCc1ccccc1	-2	-10	/	-81	38*	65*	82*	93*
COc1ccc(-c2noc(N3CCC(C(=O)Nc4ccccc4Cl)CC3)n2)cc1	2	0	0	15	-31	0	/	/
CCC(C(=O)Nc1cccc(C(F)(F)F)c1)c1ccccc1 (centres undefined)	-12	-17	6	-10	4	28*	8	47*
O=C(c1cnccn1)N(Cc1cccs1)C1(C(=O)NC2CCCCC2)CCCCC1	2	11	4	1	-31	41*	30*	30*
CCC(C)(C(=O)NC1CCCCC1)N(Cc1cccs1)C(=O)Cc1cccs1 (centres undefined)	-3	8	0	5	-29	36*	34*	37*
Cc1cccc(NC(=O)c2ccc3nc(N4CCOCC4)sc3c2)c1C	-6	-3	0	-6	-38	-6	/	/
CC(C)Oc1ccc(S(=O)(=O)N2CCOCC2)cc1NC(=O)C1=COCCO1	-2	4	0	/	/	/	/	/
CN[C@H]1CC[C@@H](c2ccc(Cl)c(Cl)c2)c2ccccc21	2	-14	2	-79	/	35*!	51*	49*
Cc1ccc(/C=N/Nc2cc(C)nc(NCc3ccccc3)n2)cc1	1	0	0	-46	8	17	/	/
Cc1cccc(OCC(=O)Nc2ccccc2N2CCN(C)CC2)c1	-3	0	0	7	3	31*	19	49*
COc1cccc(C(c2nnnn2Cc2ccco2)N2CCN(c3cccc(C)c3C)CC2)c1OC (centres undefined)	-17	17	0	-14	-30	23*	14	60*
CN(C)CCCNc1nc2sc3c(c2c(=O)n1CCc1ccccc1)CCCCC3	2	-14	0	-50	30	29*	51*	65*
Cc1ccc(O)c(NC(=S)NC(=O)Cc2ccc(Cl)cc2)c1	-2	-6	1	9	-9	99*	100*	107*
COc1cccc(C(c2nnnn2CCc2ccccc2)N2CCN(c3ccccc3)CC2)c1OC (centres undefined)	-10	16	0	-17	-31	14	/	/
Cc1oc2cc3oc(=O)c(CCC(=O)NCCCN4CCOCC4)c(C)c3cc2c1C	-2	-6	0	-32	6	-5	/	/

High-throughput results: PubChem BioAssay, several laboratories
